From PubChem BioAssay
The list is not random: actives were taken first. Their share in the collection is about 1.9%.
TLR4 MyD88 comp – inhibitors of human TLR4-MyD88 binding. inhibition, % at 8.4 µM. AID 861. O00206+Q99836. HeLa CL3-4 TLR4/MyD88 BLA complementation, FRET ratio. 200,000 tested, 0.18% active; in the data active = inhibition above about 25%
TLR9-MyD88 inh – inhibitors of human TLR9-MyD88 binding. CHO BLA complementation TLR9-MyD88, CCF4 FRET ratio. inhibition, % at 4.98 µM. 340,000 tested, 0.21% active;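 active = inhibition above the mean over all tested compounds plus 3 SD, cut at about 21% in these data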
MC4R antag cAMP – antagonists of human melanocortin 4 receptor (MC4R) | 360,000 tested, 0.48% active | P32245 | AID 540295 | MC4R-expressing cells, MTII-stimulated cAMP, LANCE TR-FRET | inhibition, % at 6.5 µM;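 active = inhibition above its plate's cutoff, the mean of tested wells on that plate plus 3 SD, cut at about 29% in these data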
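system = U2OS cells with stable human MC4R expression | also added = Melanotan II challenge after compound preincubation | dosing = one concentration, 6.5 µM nominal | incubation = compound 30 min, challenge 1 h, detection 1 h | measured by = TR-FRET with Eu-cAMP and labeled anti-cAMP, 671 nm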
MC4R barr agon – human MC4R agonism via beta-arrestin; activation, % at 8.9 µM; AID 540308; 360,000 tested, 0.98% active; U2OS MC4R beta-arrestin complementation, luminescence; percent of melanotan II response, DMSO zero;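 active = activation above a per-plate cutoff, the mean activation of sample wells on that plate plus 3 SD, cut at about 8% in these data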
NTR1 agonist – NTR1 (human) agonism. NTR1-U2OS beta-arrestin-GFP spot imaging, agonist mode. P30989. AID 493036. activation, % at 20 µM. 330,000 tested, 0.17% active;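 active = activation at or above 40% of the spot to cytoplasm intensity ratio, with at least 20 cells analyzed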
NOD2-RIPK2 inh – NOD2-RIPK2 protein interaction inhibition; CHO BLA complementation NOD2-RIPK2, CCF4 ratio; inhibition, % at 4.98 µM; 360,000 tested, 0.38% active; in the data active = inhibition above about 21%
MC4R barr conf – human MC4R beta-arrestin agonism confirmation. shares compounds with MC4R barr agon. U2OS MC4R beta-arrestin recruitment, luminescence; scaled DMSO 0%, Melanotan II 100%. activation, % at 8.9 µM. 2,400 tested, 31% active;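 active = mean activation across replicates above the hit cutoff set in the earlier primary screen, cut at about 8% in these data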
MOR-DOR barr ag – OPRM1-OPRD1 heterodimer agonism counter-screen | AID 602194 | activation, % at 9.2 µM | 2,400 tested, 5.8% active | U2OS PathHunter beta-arrestin, beta-gal luminescence; percent of deltorphin B response, DMSO zero | shares compounds with MC4R barr agon;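 active = mean activation across replicates exceeds the hit threshold derived in the earlier primary screen, cut at about 18% in these data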
Numbers stand for hits; . = inactive; / = not tested or not shown.

SMILES	TLR4 MyD88 comp	TLR9-MyD88 inh	MC4R antag cAMP	MC4R barr agon	NTR1 agonist	NOD2-RIPK2 inh	MC4R barr conf	MOR-DOR barr ag
COc1ccccc1CC(=O)Nc1ccc(-c2noc(COc3ccc(Cl)c(C)c3)n2)cc1	.	.	.	10	.	.	.	.
NC(Cc1ccc(Cl)cc1)c1csc(NC(=O)NCCc2ccccc2)n1 (stereo not drawn)	/	/	.	13	/	.	27	21
O=C(Nc1ccccc1OC(=O)c1ccc(Cl)cc1)c1ccc(Cl)cc1	.	.	.	36	.	.	.	.
O=S(=O)(Nc1ccc(Br)cc1)c1cccc2nonc12	/	.	.	.	.	.	/	/
CCN1C[C@@H]2[C@@H]3C(=O)N(C)C(=O)[C@@H]3[C@](CC)(C1=O)N2C(=O)c1ccc(Cl)cc1	/	.	.	.	/	.	/	/
Cc1cccc2c1nc(-c1ccccc1)n1cnnc21	.	.	.	.	.	.	/	/
COc1ccc(CNC(=S)Nc2ccc(-c3ccccc3)cc2)cc1	.	.	.	13	.	.	.	.
O=C(Nc1ccccc1O)c1ccc(Cl)cc1	.	.	.	.	.	.	/	/
CCC1CN(C(=O)Nc2ccc(C)cc2)c2cc(C)ccc2O1 (stereo not drawn)	.	.	.	11	.	.	.	.
O=C1COc2ccc(C(=O)COC(=O)CCSc3ccc(Cl)cc3)cc2N1	.	.	.	18.7	.	.	.	.
COc1ccc(NC(=O)c2c(Nc3ccccc3)sc(C(=O)c3ccc(F)cc3)c2N)cc1	.	.	.	12	.	.	14	.
Cn1c2ccccc2c2cnn(CC(=O)Nc3cccc(F)c3)c(=O)c21	/	.	.	9.7	.	.	.	.
Cc1ccc(NC(=O)c2cc(NC(=O)c3ccco3)ccc2N2CCCCC2)cc1	.	.	.	18	.	.	.	.
CN(C)CCCNC(=O)c1ccc(-c2nc(-c3ccc(Cl)cc3)cs2)cc1	.	.	.	16	.	.	56	.
O=C(NC1CCCC1)C(c1ccccc1F)N(C(=O)c1csnn1)c1ccccc1 (stereo not drawn)	/	.	.	.	.	.	/	/
Cc1ccc(O)c(C(=O)/C=C/c2ccc3c(c2)OCCO3)c1	.	.	.	22	.	.	21	.
CC1=CC2=NC(=O)/C(=C\c3cccn3CCOc3cc(C)ccc3C)C(=N)N2O1	.	.	.	14	.	.	.	.
O=C(NCc1ccc(C(F)(F)F)cc1)C1CC(c2c(Cl)cccc2Cl)=NO1 (stereo not drawn)	.	.	.	.	.	.	/	/
Cc1ccc(-c2nc3ccccc3n2C(C)C(=O)NC(C)(C)C)cc1 (stereo not drawn)	/	/	/	/	/	.	/	/
CC(=O)Nc1cc(-c2ccccc2)cn2c(-c3cccc(C(C)=O)c3)cnc12	/	/	.	21.0	/	.	19.6	.
O=C(COC(=O)c1ccccc1Nc1ccccc1)NCc1ccccc1Cl	.	.	.	16	.	.	10	.
COc1ccc(C2/C(=C(/O)c3ccccc3)C(=O)C(=O)N2c2ccccn2)cc1OC (stereo not drawn)	.	.	.	.	.	.	/	/
O=C(Nc1ccc2c(c1)Cc1ccccc1-2)c1ccccc1F	/	.	.	11	.	.	.	.
Cc1ccc(NC(=O)COc2coc(CN3CCc4ccccc43)cc2=O)cc1Cl	/	.	.	12	.	.	.	25
Cn1cccc1/C=N\NC(=O)Cc1ccc(Br)c2ccccc12	.	.	.	17	.	.	.	.
SMILES	TLR4 MyD88 comp	TLR9-MyD88 inh	MC4R antag cAMP	MC4R barr agon	NTR1 agonist	NOD2-RIPK2 inh	MC4R barr conf	MOR-DOR barr ag
Cc1cc(-n2c(SCC(=O)Nc3ccc(F)c(F)c3)nc3n[nH]c(C)c3c2=N)ccc1Cl	/	.	.	.	.	.	/	/
C=CCN1C(=O)C(Cc2ccc(OC)cc2)S/C1=N\N=C\c1cccs1 (stereo not drawn)	.	.	.	9.9	.	.	9.7	.
Cc1nc(-c2ccc(F)cc2)c(CC(=O)N2CCN(S(=O)(=O)c3cccc([N+](=O)[O-])c3)CC2)s1	/	.	.	.	.	.	/	/
CCOC(=O)c1sc2ccccc2c1OC(=O)c1ccc(C)cc1	.	.	.	14.0	.	.	.	.
CC(C)(C)c1ccc(NC(=O)c2ccc(=O)[nH]n2)cc1	/	.	.	.	.	.	/	/
CCOc1ccc(C(=O)NCC(=O)Nc2ncccc2C)cc1OCC	/	.	.	.	.	.	/	/
O=C(N/N=C\c1c(O)ccc2ccccc12)c1ccc(O)cc1	/	.	.	.	.	.	/	/
Nc1ccccc1C#Cc1cnccn1	/	.	.	.	.	.	/	/
CCN(C(=O)COC(=O)CNC(=O)c1ccc(Cl)cc1Cl)c1c(N)n(Cc2ccccc2)c(=O)[nH]c1=O	/	.	.	.	.	.	/	/
O=C(NC1CCSc2ccccc21)c1ccc(C(F)(F)F)cc1 (stereo not drawn)	/	.	.	9.7	.	.	.	.
CC(=O)c1cccc(-c2cnc3c(NC=O)cc(-c4ccccc4F)cn23)c1	/	/	.	20.1	/	.	19.9	.
CC[C@@]1(C(=O)OC)N[C@H](CN(C)C(=O)c2ccc(C(C)(C)C)cc2)[C@@H]2C(=O)N(Cc3ccccc3)C(=O)[C@@H]21	/	.	.	.	.	.	/	/
CCOC(=O)C1(CC2CCCCO2)CCN(Cc2ccc(OC)cc2F)CC1 (stereo not drawn)	.	.	.	.	.	.	/	/
Cc1ccc2nc(-c3ccc(NC(=O)CSc4nc(N)cc(=O)[nH]4)cc3)sc2c1	/	.	.	13	.	.	.	.
CC(=O)Nc1cc(-c2cccc(C(=O)N(C)C)c2)cn2c(-c3ccc(C(C)=O)cc3)cnc12	/	/	.	11.2	/	.	.	.
COc1c(Cl)cnn(-c2ccccc2)c1=O	.	.	.	.	.	.	/	/
S=C(NCc1ccc(Cl)cc1)Nc1ccccc1	.	.	.	.	.	.	/	/
Cc1c(-c2ccncc2)oc2ccc(Br)cc2c1=O	.	/	/	/	.	/	/	/
C[C@@H]1C=C(C(=O)O)O[C@H](OCc2ccc(CO)cc2)C1	.	.	.	.	.	.	/	/
Cc1cc2ccccc2n1CCNC(=O)c1ccc(Br)o1	.	.	.	.	.	.	/	/
Cc1ccc(SCC(=O)Nc2ccc(C(=O)Nc3ccc(O)cc3)cc2)cc1	.	.	.	11	.	.	.	.
